Source: PubChem (several laboratories)
Most compounds without a hit are left out; they make up all but 2.5% or so of the library.
MC4R ag barr = human MC4R agonism via beta-arrestin. P32245. U2OS MC4R beta-arrestin complementation, luminescence; percent of melanotan II response, DMSO zero. activation, % at 8.9 µM. hit rate 0.98% among 360,000;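 active = activation above a per-plate cutoff, the mean activation of sample wells on that plate plus 3 SD, cut at about 8% in these data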
PG9 binder = PG9 antibody binding by small molecule | AID 624416 | hit rate 0.43% among 360,000 | TR-FRET gp120-PG9 antibody binding | inhibition, % at 6.7 µM; in the data active = inhibition above about 8.5%
NR1D1 modulator = modulates human Rev-erb alpha binding to DNA. P20393. Rev-erbα–FITC-DNA binding, fluorescence polarization, 90 min. activity, % at 10 µM. hit rate 0.79% among 370,000;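 active = activity above about 14%, limit read from the data; passing the limit was not always enough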
Target sequence (P20393 whole entry, looked up): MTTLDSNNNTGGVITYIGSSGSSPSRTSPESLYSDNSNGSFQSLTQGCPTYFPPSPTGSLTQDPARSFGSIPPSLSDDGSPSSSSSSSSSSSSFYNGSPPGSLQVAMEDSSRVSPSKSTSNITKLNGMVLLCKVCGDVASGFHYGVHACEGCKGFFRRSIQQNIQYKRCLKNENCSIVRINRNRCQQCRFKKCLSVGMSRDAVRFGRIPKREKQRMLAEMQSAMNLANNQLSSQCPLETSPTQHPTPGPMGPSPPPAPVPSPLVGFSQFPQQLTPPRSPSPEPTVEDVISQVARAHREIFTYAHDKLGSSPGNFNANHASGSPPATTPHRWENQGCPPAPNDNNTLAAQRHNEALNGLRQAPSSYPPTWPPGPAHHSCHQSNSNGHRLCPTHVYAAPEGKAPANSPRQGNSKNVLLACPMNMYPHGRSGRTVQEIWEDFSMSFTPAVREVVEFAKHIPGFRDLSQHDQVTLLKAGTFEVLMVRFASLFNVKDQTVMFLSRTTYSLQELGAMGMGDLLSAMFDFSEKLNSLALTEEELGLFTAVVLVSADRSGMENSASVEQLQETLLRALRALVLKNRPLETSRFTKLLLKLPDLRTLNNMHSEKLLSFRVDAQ
MC4R antag cAMP = antagonists of human melanocortin 4 receptor (MC4R). inhibition, % at 6.5 µM. AID 540295. P32245. MC4R-expressing cells, MTII-stimulated cAMP, LANCE TR-FRET. hit rate 0.48% among 360,000;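 active = inhibition above its plate's cutoff, the mean of tested wells on that plate plus 3 SD, cut at about 29% in these data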
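system = U2OS cells with stable human MC4R expression | also added = Melanotan II challenge after compound preincubation | dosing = one concentration, 6.5 µM nominal | incubation = compound 30 min, challenge 1 h, detection 1 h | measured by = TR-FRET with Eu-cAMP and labeled anti-cAMP, 671 nm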
NTR1 ag = activates human neurotensin receptor 1; hit rate 0.17% among 330,000; NTR1-U2OS beta-arrestin-GFP spot imaging, agonist mode; activation, % at 20 µM;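 active = activation at or above 40% of the spot to cytoplasm intensity ratio, with at least 20 cells analyzed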
NTR1 ag conf = confirmation of agonists of human NTR1; hit rate 38% among 480; AID 504550; NTR1-U2OS beta-arrestin-GFP translocation imaging; shares compounds with NTR1 ag; activation, % at 20 µM;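 active = mean activation at 20 µM of at least 40%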
Numbers stand for hits; 0 = inactive; - = no result given.

SMILES	MC4R ag barr	PG9 binder	NR1D1 modulator	MC4R antag cAMP	NTR1 ag	others
CCCCOc1ccc(CSC(=N)N)cc1Cl	0	0	0	0	50	NTR1 ag conf=0
COc1ccc(/C=C/C(=O)c2ccc(C)c([N+](=O)[O-])c2)cc1O	0	0	0	0	43	NTR1 ag conf=0
O=C(Nc1ccc(Cl)cc1)c1nc[nH]c1C(=O)NCc1ccccc1	0	0	0	0	50	NTR1 ag conf=0
CN(C)S(=O)(=O)c1ccc(S(=O)(=O)NCc2cccs2)cc1	0	0	0	0	42	NTR1 ag conf=0
COc1cc2[nH]c3c(N4CCN(c5ccc(Cl)cc5)CC4)ncnc3c2cc1OC	11.7	0	0	0	0
Oc1ccc(Cl)cc1/C=C/c1ccc2cccc(O)c2n1	0	0	0	0	46	NTR1 ag conf=0
CC(C)Oc1ccc2c(c1)OC(c1ccccc1)(C(F)(F)F)NC2=O (stereo unspecified)	8.5	0	0	0	0
CCn1c(=NC(=O)c2cccc(N3C(=O)CCC3=O)c2)sc2c(OC)ccc(OC)c21	0	0	0	0	0
Cc1ccc(NS(=O)(=O)c2ccc(Cl)c(NC(=S)NC(=O)C3CCCCC3)c2)cc1Cl	0	0	0	0	55	NTR1 ag conf=0
COC(=O)c1ccc(CN2C(=O)[C@]3(OCCC=C[C@H]3C)c3cc(OC)ccc32)cc1	-	0	0	-	-
Nc1nc(Cl)nc(N(c2ccccc2)c2ccccc2)n1	0	0	0	0	0
O=C(OCc1nnc(-c2ccc(Cl)cc2)o1)c1ccc(O)cc1	0	0	0	0	0
CCCCNC(=O)COC(=O)c1c2c(nc3ccccc13)/C(=C\c1cccs1)CC2	0	0	0	0	-
C[C@@H]1CN([C@H](C)CO)C(=O)c2cc(NS(=O)(=O)c3ccc(F)cc3)ccc2O[C@@H]1CN(C)Cc1ccc(Cl)c(Cl)c1	0	0	0	0	0	NTR1 ag conf=0
COC(=O)CN1C(=O)C2(C(C#N)=C(N)Oc3n[nH]c(-c4cccs4)c32)c2ccccc21 (stereo unspecified)	0	0	0	0	53	NTR1 ag conf=0
Cc1cccc(NC(=O)Nc2cccc(C#N)c2)n1	8.2	0	0	0	0
S=C(Nc1cccc(Cl)c1)OCCN1CCCC12CCC(c1ccccc1)CC2 (stereo unspecified)	-	-	0	-	-
CC(C)C(=O)N1CCN(c2ccc(NC(=O)c3ccc4c(c3)OCCO4)cc2Cl)CC1	0	0	0	0	90	NTR1 ag conf=85
CC(C)c1ccc(O)c(NC(=S)NC(=O)c2ccc3c(c2)OCO3)c1	11.0	0	0	0	0
COc1ccc(CN(C(=O)c2snc(C(N)=O)c2N)C(C(=O)NC2CCCC2)c2ccc(OC)c(OC)c2)cc1 (stereo unspecified)	0	0	0	0	0
Cc1ccc(C(=O)/C=C/C(=O)c2ccc(C)cc2)cc1	0	0	0	0	41.6	NTR1 ag conf=73.1
CN(CCOC(=O)c1cccs1)C1CN(Cc2cn(Cc3ccccc3Cl)nn2)S(=O)(=O)C1 (stereo unspecified)	-	-	0	-	-
COc1ccc(/C=N/Nc2cc(C)nc3ccc(Br)cc23)cc1	16	0	0	0	0
Cc1ccc(C(=O)CSc2nnc(-c3c[nH]c4ccccc34)o2)cc1	8.2	0	0	0	0
CC(=O)OCC(=O)[C@@]1(OC(C)=O)[C@@H](C)CC2C3C[C@H](F)C4=CC(=O)C=C[C@]4(C)[C@@]3(F)[C@@H](O)C[C@@]21C (stereo partly specified)	-	-	0	-	-
SMILES	MC4R ag barr	PG9 binder	NR1D1 modulator	MC4R antag cAMP	NTR1 ag	others
CCCCCn1c(N2CCC(Cc3ccccc3)CC2)nc2c1c(=O)[nH]c(=O)n2C	0	-	-	0	40.9	NTR1 ag conf=50.1
COc1ccc(-c2cc(-c3cc(C)ccc3O)[nH]n2)cc1	0	0	0	0	44	NTR1 ag conf=0
COc1ccc(C=NNc2nc3ccccc3s2)cc1	9.1	0	0	0	-
Cc1cc(NC(=O)CSc2nc3ccccc3c(=O)n2CCCC(=O)NCc2ccccc2)n[nH]1	0	0	0	0	0
Cc1ccc2c(c1)[nH]c1c(N3CCN(Cc4ccccc4)CC3)ncnc12	0	0	0	0	56.2	NTR1 ag conf=0
CC(C)=CCc1c(O)c(CC=C(C)C)c2c(c1O)C(=O)CC(c1ccc(O)cc1)O2 (stereo unspecified)	0	0	0	0	46.4	NTR1 ag conf=0
c1ccc(CNc2c(-c3cccc(SC4CCCCC4)c3)nc3ccccn23)cc1	0	0	0	0	40.1	NTR1 ag conf=0
COc1ccc(-c2csc(NC(=S)NC(=O)/C=C/c3ccco3)n2)cc1Br	0	0	0	0	0
Cc1ccc(S(=O)(=O)N(CCCO)CC(O)CON=C2c3ccccc3-c3ccccc32)cc1 (stereo unspecified)	0	0	0	0	47	NTR1 ag conf=0
CNc1cnn(-c2ccccc2)c(=O)c1Cl	0	0	0	0	0
CC(C)(C)OC(=O)N1CCC[C@@H]1C(=O)N1CCC[C@@H]1C(=O)NCc1ccccc1	-	0	0	-	-
COc1cc2c(cc1NC(=O)COC(=O)[C@@H](NS(=O)(=O)c1cccc(Cl)c1)C(C)C)oc1ccccc12	0	0	0	0	0
O=C(CSc1nnc(SCc2ccccc2)s1)N/N=C/C=C\c1ccco1	0	0	0	0	0
O=C(NC1CCCC1)[C@@H]1CCCN1C(=O)[C@@H](NC(=O)N1CCOCC1)C1CCCCC1	-	0	0	-	-
O=C(Nc1ccc(N2CCN(C(=O)c3ccccc3)CC2)cc1)c1cc2ccccc2o1	0	0	0	0	63.9	NTR1 ag conf=86.3
Cc1ccc(C(=O)Nc2ncc(Cc3ccc(F)cc3)s2)o1	0	0	0	0	0
CCOc1cc(N2CCOCC2)c(OCC)cc1NC(=O)c1nn(CC)c(=O)c2ccccc12	0	0	0	0	45	NTR1 ag conf=0
O=C(/C=C/c1ccccc1F)c1cccc([N+](=O)[O-])c1	0	0	0	0	42	NTR1 ag conf=61
CC1CCN(Cc2c(C(=O)N/N=C/c3cc(Br)ccc3O)nnn2-c2nonc2N)CC1	0	0	0	0	0
COc1cccc(/C=C/C(=O)c2ccc(C)c([N+](=O)[O-])c2)c1	0	0	0	0	66	NTR1 ag conf=0
O=C(C1=NN(c2ccccc2)C2C(=O)N(c3ccccc3)C(=O)C12)c1ccccc1 (stereo unspecified)	0	0	0	0	0
C=CCOC(=O)N[C@H](c1ccc2ccccc2c1)[C@H](C)/C=C/CC(=O)OC	-	-	0	-	-
Cc1ccc(S(=O)(=O)CCC(=O)c2cccc([N+](=O)[O-])c2)cc1	0	0	0	31.3	0
CCOCCCNC(=O)c1cc2c(s1)-c1ccccc1SC2	0	0	0	0	0
Nc1[nH]c(C(=O)c2ccc(Cl)cc2)c(-c2ccc(Br)cc2)c1C(=O)c1c[nH]c2ccc(F)cc12	-	0	0	-	-
SMILES	MC4R ag barr	PG9 binder	NR1D1 modulator	MC4R antag cAMP	NTR1 ag	others
O=[N+]([O-])c1ccc(-c2cnc(SC(c3ccccc3)c3ccccc3)[nH]2)cc1	0	0	0	0	54	NTR1 ag conf=0
C=CCN1C(=O)[C@@H](CC(=O)NCc2ccc(C)o2)[C@]2(C(=O)OC)CCCCC=C12	-	-	0	-	-
CN1CCCCC(NC(=O)c2cccc(C(F)(F)F)c2)C1=O (stereo unspecified)	-	0	0	-	-
CCN1CCCCC(NC(C)=O)C1=O (stereo unspecified)	-	-	0	-	-
O=C(CN(c1cccc([N+](=O)[O-])c1)S(=O)(=O)c1ccccc1)NCc1cccnc1	0	0	0	0	0
Cc1ccc(S(=O)(=O)Cc2cc(F)c([N+](=O)[O-])cc2[N+](=O)[O-])cc1	0	-	-	30.6	0
